Laboratory results from ChEMBL document CHEMBL4706642, “Discovery of a Potent Dual Inhibitor of Acetylcholinesterase and Butyrylcholinesterase with Antioxidant Activity that Alleviates Alzheimer-like Pathology in Old APP/PS1 Mice” (J Med Chem, 2021).
The source made the active and inactive calls.

What was measured:
Mus musculus [1] = assay: (§1) Antialzheimer activity in 11 months old APP/PS1 double mutant-transgenic mouse model assessed as theta burst induced-long term potentiation in CA3 region of hippocampus at 2 mg/kg, ip administered thrice a week for 4 weeks by fluorescence microscopy based electrophysiology method (reference value: 83.9 +/- 21.1 %); format: functional
Mus musculus [2] = assay: Antiinflammatory activity in 6 months young APP/PS1 double mutant-transgenic mouse model assessed as reduction in GFAP level in hippocampus at 2 mg/kg, ip administered thrice a week for 4 weeks by Hoechst staining based immunofluorescence analysis; format: functional, organism-based
Method in brief: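 Hippocampal GFAP immunofluorescence with Hoechst nuclear counterstain in male APP/PS1 mice after 2 mg/kg i.p. in saline (or vehicle), three times per week for 4 weeks. Mean ± SEM, n = 4 mice per group; one-way ANOVA with Bonferroni post hoc.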

Mus musculus [3] = assay: Cognitive enhancing effect in 6 months young APP/PS1 double mutant-transgenic mouse model assessed as effect on time spent on moving along the field at 2 mg/kg, ip administered thrice a week for 4 weeks by LOF test; format: functional, organism-based
Method in brief: (§2)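 Open-field locomotor test in male APP/PS1 mice after 2 mg/kg i.p. in saline (or vehicle), three times per week for 4 weeks. Read-outs were time spent moving and number of crossings of the central area of a transparent cage. Mean ± SEM, n = 7 per group; one-way ANOVA with Bonferroni post hoc.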

Mus musculus [4] = assay: as §1, with “6” for “11”, “young” for “old”, “134.1” for “83.9”, “13.1” for “21.1”; format: functional
Mus musculus [5] = assay: (§3) Antialzheimer activity in 6 months young APP/PS1 double mutant-transgenic mouse model assessed as postsynaptic potential in CA3 region of hippocampus at 2 mg/kg, ip administered thrice a week for 4 weeks followed by stimulation with 1 to 10 uA EPSP by fluorescence microscopy based electrophysiology method (reference value: 0.269 +/- 0.072 mV/ms); format: functional
Method in brief: (§4)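 Hippocampal slices from male APP/PS1 mice given 2 mg/kg i.p. in saline (or saline alone), three times per week for 4 weeks. Input–output curves were built from evoked fEPSP slopes and fiber volley amplitudes, with values taken at the maximum current intensity. Mean ± SEM of 9 slices from 3 mice per group; two-way ANOVA with Bonferroni post hoc.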

Mus musculus [6] = assay: Memory enhancement effect in 6 months young APP/PS1 double mutant-transgenic mouse model at 2 mg/kg, ip administered thrice a week for 4 weeks by memory flexibility text; format: functional, organism-based
Method in brief: (§5)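 Memory flexibility test in male APP/PS1 mice treated i.p. with 2 mg/kg in saline (or vehicle), three times weekly for 4 weeks. The number of trials to reach criterion was counted on each testing day over 4 days. Mean ± SEM, n = 7 per group; one-way ANOVA with Bonferroni post hoc.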

Mus musculus [7] = assay: Cognitive enhancing effect in 6 months young APP/PS1 double mutant-transgenic mouse model assessed as increase in preference index for object at 2 mg/kg, ip administered thrice a week for 4 weeks by novel object localization test; format: functional, organism-based
Method in brief: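 Male APP/PS1 mice received 2 mg/kg i.p. in saline (or vehicle), three times per week for 4 weeks. Preference index = time exploring the relocated or novel object divided by total time exploring both objects. Mean ± SEM, n = 7 per group; one-way ANOVA with Bonferroni post hoc.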

Mus musculus [8] = assay: Memory enhancement effect in 11 months old APP/PS1 double mutant-transgenic mouse model assessed as number of trials required to reach criterion at 2 mg/kg, ip administered thrice a week for 4 weeks measured after 4 days by memory flexibility text; format: functional; method in brief: as §5
Mus musculus [9] = assay: Neuroprotective activity in 11 months old APP/PS1 double mutant-transgenic mouse model assessed as decrease in 4-hydroxy-2-nonenal levels in hippocampus at 2 mg/kg, ip administered thrice a week for 4 weeks by Hoechst staining based immunofluorescence analysis; format: functional, organism-based
Method in brief: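 Hippocampal 4-hydroxy-2-nonenal was assessed by immunofluorescence with Hoechst counterstain in male APP/PS1 mice given 2 mg/kg i.p. in saline (or vehicle), three times weekly for 4 weeks. Mean ± SEM, n = 4 mice per group; one-way ANOVA with Bonferroni post hoc.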

Acetylcholinesterase = Acetylcholinesterase (Homo sapiens, UniProt P22303); assay: Inhibition of recombinant human AChE using acetylthiocholineiodide as substrate preincubated for 20 mins followed by substrate addition by Ellman's method
Method in brief: (§6)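 Enzyme was 0.02 U/mL human recombinant AChE or human serum BChE. Non-enzymatic hydrolysis was corrected. IC50 came from a % inhibition vs log[I] regression. Selectivity = IC50 hBChE/IC50 hAChE. Mean ± SEM of ≥2 experiments, each in duplicate/triplicate.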

Cholinesterase = Cholinesterase (Homo sapiens, UniProt P06276); assay: Inhibition of human serum BChE using butyrylthiocholineiodide as substrate preincubated for 20 mins followed by substrate addition by Ellman's method; format: cell-free; method in brief: as §6
Mus musculus [10] = assay: Cognitive enhancing effect in 11 months old APP/PS1 double mutant-transgenic mouse model assessed as effect on time spent on moving along the field at 2 mg/kg, ip administered thrice a week for 4 weeks by LOF test; format: functional, organism-based; method in brief: as §2
[11] = Drug concentration in wild type C57BL6 mouse plasma at 2 mg/kg, ip thrice a week for 2 weeks observed after 4 hrs post last dose by HPLC/MS/MS analysis; conditions: plasma
[12] = Drug distribution in wild type C57BL6 mouse liver at 2 mg/kg, ip thrice a week for 2 weeks observed after 4 hrs post last dose by HPLC/MS/MS analysis; format: ADME, organism-based; conditions: in vivo, 336 h
Mus musculus [13] = assay: Cognitive enhancing effect in 6 months young APP/PS1 double mutant-transgenic mouse model assessed as effect on number of times animal crossing central area in transparent cage at 2 mg/kg, ip administered thrice a week for 4 weeks by LOF test; format: functional, organism-based; method in brief: as §2
[14] = Drug distribution in wild type C57BL6 mouse brain at 2 mg/kg, ip thrice a week for 2 weeks observed after 4 hrs post last dose by HPLC/MS/MS analysis; format: ADME, organism-based; conditions: in vivo, 336 h
[15] = Drug distribution in wild type C57BL6 mouse kidney at 2 mg/kg, ip thrice a week for 2 weeks observed after 4 hrs post last dose by HPLC/MS/MS analysis; format: ADME, organism-based; conditions: in vivo, 336 h
Mus musculus [16] = assay: as §3, with “11” for “6”, “old” for “young”, “fiber volley amplitude” for “postsynaptic potential”, “0.826” for “0.269”, “0.169” for “0.072”; format: functional; method in brief: as §4
[17] = Drug concentration in wild type C57BL6 mouse brain at 2 mg/kg, ip thrice a week for 2 weeks observed after 4 hrs post last dose by HPLC/MS/MS analysis; conditions: brain
[18] = Selectivity index, ratio of IC50 for human serum BChE using butyrylthiocholineiodide as substrate to IC50 for recombinant human AChE using acetylthiocholine iodide as substrate
Method in brief: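 Ellman spectrophotometric assay in 0.1 M phosphate buffer, pH 8.0, with 340 μM DTNB. Enzyme was 0.02 U/mL human recombinant AChE or human serum BChE. […] Then 550 μM ATCh or BTCh was added, and A412 was followed for 210 s. Non-enzymatic hydrolysis was corrected. IC50 came from a % inhibition vs log[I] regression. Selectivity = IC50 hBChE/IC50 hAChE. Mean ± SEM of ≥2 experiments, each in duplicate/triplicate.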

Chain of Acetylcholinesterase (P22303 whole entry): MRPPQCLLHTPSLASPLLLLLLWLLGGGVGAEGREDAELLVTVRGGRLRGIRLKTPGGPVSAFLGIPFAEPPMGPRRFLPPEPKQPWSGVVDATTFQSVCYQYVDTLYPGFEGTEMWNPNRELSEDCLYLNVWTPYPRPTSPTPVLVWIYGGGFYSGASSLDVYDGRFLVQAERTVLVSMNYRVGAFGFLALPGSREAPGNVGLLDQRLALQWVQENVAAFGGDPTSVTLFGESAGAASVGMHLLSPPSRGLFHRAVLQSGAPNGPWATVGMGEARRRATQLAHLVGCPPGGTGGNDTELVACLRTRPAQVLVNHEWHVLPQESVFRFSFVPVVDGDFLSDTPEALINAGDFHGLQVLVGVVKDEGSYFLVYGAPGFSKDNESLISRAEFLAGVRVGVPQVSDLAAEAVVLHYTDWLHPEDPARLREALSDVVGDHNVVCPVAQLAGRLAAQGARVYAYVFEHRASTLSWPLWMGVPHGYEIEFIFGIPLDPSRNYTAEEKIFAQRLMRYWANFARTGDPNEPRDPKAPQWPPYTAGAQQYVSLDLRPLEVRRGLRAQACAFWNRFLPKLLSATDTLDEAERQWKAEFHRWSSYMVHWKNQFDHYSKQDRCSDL
Chain of Cholinesterase (P06276 whole entry): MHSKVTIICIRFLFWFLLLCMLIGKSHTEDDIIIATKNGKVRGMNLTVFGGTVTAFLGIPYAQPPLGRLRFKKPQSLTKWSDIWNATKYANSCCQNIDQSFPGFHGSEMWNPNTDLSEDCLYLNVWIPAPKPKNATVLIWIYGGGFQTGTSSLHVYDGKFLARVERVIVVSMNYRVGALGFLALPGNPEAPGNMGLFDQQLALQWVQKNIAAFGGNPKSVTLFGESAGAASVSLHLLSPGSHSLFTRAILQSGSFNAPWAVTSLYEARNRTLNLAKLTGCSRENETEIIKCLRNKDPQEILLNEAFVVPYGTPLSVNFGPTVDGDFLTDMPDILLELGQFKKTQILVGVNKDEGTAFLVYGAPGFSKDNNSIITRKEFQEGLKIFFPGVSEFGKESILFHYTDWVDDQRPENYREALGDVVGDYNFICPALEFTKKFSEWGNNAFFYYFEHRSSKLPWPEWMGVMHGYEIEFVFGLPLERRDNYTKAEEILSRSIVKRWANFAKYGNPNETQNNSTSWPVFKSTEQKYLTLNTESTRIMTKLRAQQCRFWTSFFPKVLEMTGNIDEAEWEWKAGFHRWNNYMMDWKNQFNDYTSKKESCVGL

Structure (SMILES) | Activity (Mus musculus [1]) | Activity (Mus musculus [2]) | Activity (Mus musculus [3]) | Activity (Mus musculus [4]) | Activity (Mus musculus [5]) | Activity (Mus musculus [6]) | Activity (Mus musculus [7]) | Activity (Mus musculus [8]) | Activity (Mus musculus [9]) | IC50 (Acetylcholinesterase) | IC50 (Cholinesterase) | Activity (Mus musculus [10]) | concentration at 336 h [11] | Drug uptake [12] | Activity (Mus musculus [13]) | Drug uptake [14] | Drug uptake [15] | Activity (Mus musculus [16]) | concentration at 336 h [17] | Ratio IC50 [18]
COc1cc(CNC(=O)CCCCCCNc2c3c(nc4cc(Cl)ccc24)CC2C=C(C)CC3C2)ccc1O (stereo not given) | 124.3% | Active | inactive | 275.6% | 0.262 mV/ms | inactive | inactive | 13 | Active | 0.77 nM | 30.6 nM | inactive | < 3000 ng/mL | Active | inactive | Active | Active | 0.808 mV | 1580 ng/g | 39.7
COc1cc(CNC(=O)Cc2cn(CCCCC3=CC4Cc5nc6cc(Cl)ccc6c(N)c5C(C3)C4)nn2)ccc1O (stereo not given) | 111% | inactive | inactive | 397.3% | 0.296 mV/ms | inactive | inactive | 7 | Active | 1.06 nM | 7.3 nM | inactive | 35600 ng/mL | Active | inactive | Active | Active | 1.039 mV | 18900 ng/g | 6.9
